Measurements: ChEMBL document CHEMBL3745688, “Discovery of novel hybrids of diaryl-1,2,4-triazoles and caffeic acid as dual inhibitors of cyclooxygenase-2 and 5-lipoxygenase for cancer therapy” (Eur J Med Chem, 2016)

Tests used:
A549 [1] = assay: Cell cycle arrest in human A549 cells assessed as accumulation at S phase at 1 uM after 72 hrs by propidium iodide staining based flow cytometry (reference value: 42.46%); assay type: functional
A549 [2] = assay: Cell cycle arrest in human A549 cells assessed as accumulation at S phase at 25 uM after 72 hrs by propidium iodide staining based flow cytometry (reference value: 42.46%); assay type: functional
A549 [3] = assay: Induction of apoptosis in human A549 cells assessed as early apoptotic cells at 5 uM after 72 hrs by annexinV-APC/7-AAD staining based flow cytometry (reference value: 5.7%); assay type: functional
[4] = molecular target: T1, Prostaglandin G/H synthase 2 (Rattus norvegicus, UniProt P35355); assay: Inhibition of COX2 in rat abdominal macrophages assessed as PGE2 production pretreated for 30 mins followed by addition of 10 uM arachidonic acid as substrate for 20 mins by EIA
T1 sequence (P35355 whole entry): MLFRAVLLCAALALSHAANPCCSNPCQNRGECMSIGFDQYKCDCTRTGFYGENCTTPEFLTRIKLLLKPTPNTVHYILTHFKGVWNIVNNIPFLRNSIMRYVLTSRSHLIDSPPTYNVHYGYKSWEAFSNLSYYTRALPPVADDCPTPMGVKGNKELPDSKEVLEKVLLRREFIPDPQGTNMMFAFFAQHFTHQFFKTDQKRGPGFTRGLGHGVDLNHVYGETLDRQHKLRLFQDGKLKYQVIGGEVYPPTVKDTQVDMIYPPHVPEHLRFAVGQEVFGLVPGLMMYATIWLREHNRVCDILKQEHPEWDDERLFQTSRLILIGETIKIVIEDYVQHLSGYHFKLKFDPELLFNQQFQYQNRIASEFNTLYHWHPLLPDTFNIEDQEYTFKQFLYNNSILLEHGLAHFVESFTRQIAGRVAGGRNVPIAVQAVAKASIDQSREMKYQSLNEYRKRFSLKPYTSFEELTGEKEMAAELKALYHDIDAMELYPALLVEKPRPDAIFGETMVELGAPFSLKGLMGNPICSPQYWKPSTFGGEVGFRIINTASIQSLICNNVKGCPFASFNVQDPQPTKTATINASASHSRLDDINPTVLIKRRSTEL

[5] = molecular target: T2, Polyunsaturated fatty acid 5-lipoxygenase (Rattus norvegicus, UniProt P12527); assay: Inhibition of 5-LOX in Sprague-Dawley rat leukocytes assessed as A23187 stimulated LTB4 production pretreated for 30 mins followed by addition of A23187 for 30 mins by EIA; assay type: cell-based
T2 sequence (P12527 whole entry): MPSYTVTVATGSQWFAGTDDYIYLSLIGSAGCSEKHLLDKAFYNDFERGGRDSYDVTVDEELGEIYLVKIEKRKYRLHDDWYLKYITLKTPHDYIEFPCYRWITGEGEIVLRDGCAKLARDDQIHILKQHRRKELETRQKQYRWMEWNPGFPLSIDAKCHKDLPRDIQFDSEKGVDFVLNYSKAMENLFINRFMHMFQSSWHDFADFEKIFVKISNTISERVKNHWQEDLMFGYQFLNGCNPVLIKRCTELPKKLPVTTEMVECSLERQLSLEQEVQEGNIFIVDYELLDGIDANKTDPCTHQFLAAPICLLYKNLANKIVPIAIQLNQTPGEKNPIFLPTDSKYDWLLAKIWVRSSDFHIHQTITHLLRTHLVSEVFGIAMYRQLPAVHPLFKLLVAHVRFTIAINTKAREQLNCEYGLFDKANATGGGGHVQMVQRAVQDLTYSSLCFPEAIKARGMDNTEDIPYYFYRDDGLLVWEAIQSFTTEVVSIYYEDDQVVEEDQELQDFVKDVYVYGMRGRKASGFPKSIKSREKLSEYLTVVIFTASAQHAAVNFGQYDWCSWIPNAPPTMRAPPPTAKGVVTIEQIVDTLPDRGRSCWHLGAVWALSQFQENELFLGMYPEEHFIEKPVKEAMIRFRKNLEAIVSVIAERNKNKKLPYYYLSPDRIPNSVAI
In short: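 Rat peritoneal leukocytes collected from Sprague-Dawley rats primed i.p. with 0.2% glycogen (20 mL/kg). Cells in Hanks solution plated at 1.0×10^6/well and held 10 min at 37 °C. Pretreated 30 min with L-cysteine (10 mM), indomethacin (1 mg/L) and compound or DMSO. A23187 added for 30 min. LTB4 in the clarified supernatant measured by EIA; % inhibition from OD; IC50 by Bliss method.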

[6] = Antiproliferative activity against mouse B16F10 cells after 72 hrs by MTT assay; assay type: functional, cell-based; conditions: B16-F10, 72 h
In short: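 Cells seeded at 5×10^4/well, grown 24 h at 37 °C in 5% CO₂, then exposed to compounds dissolved in DMSO at a range of concentrations for 72 h. MTT (5 mg/mL in PBS) added for 4 h, then OD read at 570 nm. IC50 taken from dose-response curves, mean ± S.D. of three independent experiments.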

- IC50 [4]: 180 nM
- IC50 [5]: 710 nM
Structure (SMILES): CS(=O)(=O)c1ccc(-c2nc(SCCCOC(=O)/C=C/c3ccc(O)c(O)c3)nn2-c2ccc(F)cc2)cc1
- Activity (A549 [1]): 42.92%
- Activity (A549 [2]): 32.19%
- Activity (A549 [3]): 23.68%
- IC50 [6]: 10400 nM
